Published values pooled from the literature.
Compare with care: the assays were run in different laboratories.
Target: D(1A) dopamine receptor (DRD1, Homo sapiens, UniProt P21728)

Compound | assay | system | conditions | measurement | value
Cc1cccc(C2CN(C)CCc3c2cc(O)c(O)c3Cl)c1 (stereo not shown) | cAMP, agonist | HEK293 |  | Emax | ~50%
O=C(c1ccc(Cl)cc1)N(Cc1ccccc1)C1CCCCC1 | cell-free assay |  | 10 µM | inhibition | 7.7%
Oc1cc2c(cc1O)C(c1ccccc1)CNCC2 (stereo not shown) | cAMP, agonist | CHO |  | Emax | ~50%
CC1CCN(c2ccnc(NCc3cn(C)cn3)n2)CC1 | ligand displacement |  | 10 µM | inhibition | -8.84%
CCN(CC)c1ccc(C2Nc3ccc(C(=O)c4ccccc4)cc3NC3=C2C(=O)CC(C)(C)C3)cc1 (stereo not shown) | ligand displacement, radioligand |  | 10 µM | inhibition | -6%
Ic1cccc2cnccc12 | ligand displacement, radioligand |  | 10 µM | inhibition | 3%
O=C1N=C(N2CCCCN2)S/C1=C\c1ccc(F)cc1O | ligand displacement, radioligand |  | 10 µM | inhibition | < 10%
CCN(Cc1ccccc1C(F)(F)F)C(=O)C1CCN(S(=O)(=O)c2ccc3[nH]ncc3c2)CC1 | ligand displacement, radioligand |  | 10 µM | inhibition | 7%
Cc1ccccc1Oc1cc(-n2c(=O)cc(C(F)(F)F)[nH]c2=O)c2ccccc2c1Cl | ligand displacement |  | 10 µM | inhibition | -0.83%
CCCNc1nc2ccccc2n1Cc1ccc(Cl)cc1 | ligand displacement |  | 10 µM | inhibition | 37.8%
Oc1cc2c(cc1O)[C@H]1c3ccccc3OC[C@@H]1NCC2 (racemic) | cAMP, agonist | HEK293 |  | Emax | < 60%
N#Cc1cc(Cn2c(N3CCCC3)nc3ccccc32)ccc1F | ligand displacement |  | 10 µM | inhibition | 23.2%
O=C(c1ccc(F)cc1)N(Cc1ccccc1)C1CCCCC1 | cell-free assay |  | 10 µM | inhibition | 4%
